From ChEMBL document CHEMBL1122519, “Bispyridinamines: a new class of topical antimicrobial agents as inhibitors of dental plaque” (1984)

Experiments:
Staphylococcus aureus [1] = assay: Minimum antimicrobial inhibitory concentration against Staphylococcus aureus; assay type: functional
Method in brief: (§1)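 Serial twofold tube dilution in tryptose phosphate broth. Each compound was prepared as a 1000 μg/mL aqueous stock and diluted in double-strength broth, then 2×10^5 cells were added. Tubes were incubated aerobically at 37 °C for 24 h. The MIC was taken as the lowest concentration with no visible growth.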

Escherichia coli [2] = assay: Minimum inhibitory concentration against Escherichia coli (Vogel); assay type: functional; method in brief: as §1
Streptococcus mutans [3] = assay: Minimum plaque inhibitory concentration using a standard test organism, Streptococcus mutans OMZ-61; assay type: functional, organism-based
Method in brief: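 Ceramic hydroxylapatite plates were soaked twice for 1 min each in compound at […] (aqueous), air-dried and rinsed, then hung in sucrose beef-extract medium (pH 7.0) inoculated with late-log S. mutans OMZ-61. Incubation was anaerobic at 37 °C for 24 h, and treatment plus reinoculation were repeated for a second 24 h. Plaque was stained with 1% FD&C Red No. 3 and scored visually. The value is the lowest concentration giving no plaque while medium growth matched control.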

Escherichia coli [4] = assay: Antimicrobial minimum inhibitory concentration against Escherichia coli AB1932-1; assay type: functional; method in brief: as §1
Klebsiella pneumoniae = assay: Minimum inhibitory concentration against Klebsiella pneumonia 39645; assay type: functional; method in brief: as §1
[5] = Compound is evaluated for stain index; assay type: functional
Method in brief: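 Ratio of the minimum concentration staining a plaque-free ceramic hydroxylapatite plate to the minimum plaque-inhibiting concentration, both run under the same conditions. Plates got two 1-min soaks (0.1–0.001%), each followed by air-drying, then a water rinse. They were then held 24 h anaerobically at 37 °C in sucrose beef-extract medium, with or without S. mutans OMZ-61, repeated once. Staining was 1-min 1% FD&C Red No. 3, scored visually.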

Pseudomonas aeruginosa [6] = assay: Minimum antimicrobial inhibitory concentration against Pseudomonas aeruginosa MGH-2; assay type: functional; method in brief: as §1
Proteus mirabilis [7] = assay: Minimum antimicrobial inhibitory concentration against Proteus mirabilis MGH-1; assay type: functional; method in brief: as §1
Escherichia coli [8] = assay: Antimicrobial minimum inhibitory concentration against Escherichia coli 100/B22; assay type: functional; method in brief: as §1
Streptococcus mutans [9] = assay: Compound is evaluated for minimal bactericidal concentration against plaque formation for Streptococcus mutans; assay type: functional, organism-based
Method in brief: (§2)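 Preformed in vitro plaques of S. mutans NCTC 10449 or A. viscosus M-100 were grown on ceramic hydroxylapatite under anaerobic conditions at 37 °C in sucrose-supplemented medium. Plaques were immersed for 30 min at 37 °C in compound at 0.3–20 mM, rinsed, and moved to broth containing bromocresol purple. Kill was judged by no acid production, no turbidity increase and no growth on plating at 48 h. Plaques were run in quadruplicate.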

Actinomyces viscosus = assay: Compound is evaluated for minimal bactericidal concentration against plaque formation for Actinomyces viscosus; assay type: functional, organism-based; method in brief: as §2
Staphylococcus aureus [10] = assay: Compound is evaluated for the antimicrobial minimum inhibitory concentration against Staphylococcus aureus (Smith); assay type: functional; method in brief: as §1
Pseudomonas aeruginosa [11] = assay: Compound is evaluated for the antimicrobial minimum inhibitory concentration against Pseudomonas aeruginosa MGH-1; assay type: functional
Proteus mirabilis [12] = assay: Compound is evaluated for the antimicrobial minimum inhibitory concentration against Proteus mirabilis MGH-1; assay type: functional; method in brief: as §1
Streptococcus mutans [13] = assay: Compound is evaluated for minimum plaque inhibitory concentration using a standard test organism, Streptococcus mutans OMZ-61; assay type: functional
Method in brief: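 S. mutans OMZ-61 in pH 7.0 beef extract–trypticase medium with 0.5% sucrose. Sterile ceramic hydroxylapatite plates got two 1-min soaks in 0.1–0.001% compound, each followed by 1-min air-drying, then a 5-min water rinse. Plates were put in inoculated medium at 37 °C anaerobically for 24 h. The cycle was repeated for a second 24 h. Plaque was stained with 1% FD&C Red No. 3. Value is the lowest concentration completely preventing plaque.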

SMILES | MIC (Staphylococcus aureus [1]) | MIC (Escherichia coli [2]) | Concentration (Streptococcus mutans [3]) | MIC (Escherichia coli [4]) | MIC (Klebsiella pneumoniae) | Stain index [5] | MIC (Pseudomonas aeruginosa [6]) | MIC (Proteus mirabilis [7]) | MIC (Escherichia coli [8]) | Concentration (Streptococcus mutans [9]) | Concentration (Actinomyces viscosus) | MIC (Staphylococcus aureus [10]) | MIC (Pseudomonas aeruginosa [11]) | MIC (Proteus mirabilis [12]) | Min plague Inhibitory (Streptococcus mutans [13])
Br.Br.CCCCCCCCCN=c1ccn(CCCCCCCn2ccc(=NCCCCCCCCC)cc2)cc1 | 0.5 µg/mL | 1 µg/mL | 0.004% | 2 µg/mL | 2 µg/mL | 1 | 15.6 µg/mL | 3.9 µg/mL | 2 µg/mL | 2.86 mM | 7.16 mM |  |  |  | 
Br.Br.CCCCCCCCN=c1ccn(CCCCCCCCCCCCn2ccc(=NCCCCCCCC)cc2)cc1 | 0.5 µg/mL | 2 µg/mL | 0.005% | 2 µg/mL | 1 µg/mL | 10 | 2 µg/mL | 2 µg/mL | 2 µg/mL | 2.7 mM | 1.35 mM |  |  |  | 
CCCCCCCN=c1ccn(CCCCCCCCCCCCn2ccc(=NCCCCCCC)cc2)cc1.Cl.Cl | 0.2 µg/mL | 0.5 µg/mL | 0.003% | 1 µg/mL | 2 µg/mL | 10 | 3.9 µg/mL | 2 µg/mL | 0.5 µg/mL | 2.81 mM | 2.81 mM |  |  |  | 
Br.Br.CCCCCCCCCN=c1ccn(CCCCCCCCn2ccc(=NCCCCCCCCC)cc2)cc1 | 1 µg/mL | 3.9 µg/mL | 0.004% | 2 µg/mL | 2 µg/mL | 1 | 7.8 µg/mL | 3.9 µg/mL | 2 µg/mL | 2.5 mM | 2.5 mM |  |  |  | 
Br.Br.N=c1ccn(CCCCn2ccc(=N)cc2)cc1 |  | 500 µg/mL |  |  | > 500 µg/mL |  |  |  |  |  |  | 125 µg/mL | > 500 µg/mL | > 500 µg/mL | >1%
